Measured values from ChEMBL document CHEMBL3763095, “Naphtho[1',2':4,5]imidazo[1,2-a]pyridine-5,6-diones: Synthesis, enzymatic reduction and cytotoxic activity” (Bioorg Med Chem Lett, 2016).

What was measured:
Parameters in all cases: species or system Homo sapiens
[1] = substrate: O=C1C(=O)c2c(nc3ccc(Cl)cn23)-c2ccccc21; assay: (§1) Activity of NADPH:cytochrome P-450R (unknown origin) assessed as NADPH oxidation by spectrophotometric analysis
Procedure, shortened: (§2)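 Initial rates of enzymatic reduction measured at varied compound concentrations with NADPH fixed at 150 µM. Reactivity expressed as apparent second-order k_cat/K_m, taken as the efficiency of reduction by the reduced free enzyme (ping-pong scheme).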

[2] = substrate: O=C1C(=O)c2c(nc3ccc(Br)cn23)-c2ccccc21; assay: as §1; procedure, shortened: as §2
[3] = substrate: O=C1C(=O)c2c(nc3ccc(C(F)(F)F)cn23)-c2ccccc21; assay: as §1; procedure, shortened: as §2
[4] = substrate: Cc1ccc2nc3c(n2c1)C(=O)C(=O)c1ccccc1-3; assay: as §1; procedure, shortened: as §2
[5] = substrate: COc1ccc2nc3c(n2c1)C(=O)C(=O)c1ccccc1-3; assay: as §1; procedure, shortened: as §2
[6] = substrate: O=C1C(=O)c2c(nc3ccc(F)cn23)-c2ccccc21; assay: as §1; procedure, shortened: as §2
[7] = substrate: O=C1C(=O)c2c(nc3ccc4ccccc4n23)-c2ccccc21; assay: as §1; procedure, shortened: as §2
[8] = substrate: Cc1cccn2c3c(nc12)-c1ccccc1C(=O)C3=O; assay: as §1; procedure, shortened: as §2
[9] = substrate: O=C1C(=O)c2c(nc3ccccn23)-c2ccccc21; assay: as §1; procedure, shortened: as §2
[10] = substrate: O=C1C(=O)c2c(nc3ncccn23)-c2ccccc21; assay: as §1; procedure, shortened: as §2
[11] = substrate: Cc1ccn2c3c(nc2c1)-c1ccccc1C(=O)C3=O; assay: as §1; procedure, shortened: as §2
[12] = substrate: O=C1C(=O)c2c(nc3ccc([N+](=O)[O-])cn23)-c2ccccc21; assay: as §1; procedure, shortened: as §2
[13] = substrate: O=C1C(=O)c2c(nc3ccccn23)-c2ccc([N+](=O)[O-])cc21; assay: as §1; procedure, shortened: as §2

B1: NADPH--cytochrome P450 reductase (Homo sapiens) (protein)
chain: MGDSHVDTSSTVSEAVAEEVSLFSMTDMILFSLIVGLLTYWFLFRKKKEEVPEFTKIQTLTSSVRESSFVEKMKKTGRNIIVFYGSQTGTAEEFANRLSKDAHRYGMRGMSADPEEYDLADLSSLPEIDNALVVFCMATYGEGDPTDNAQDFYDWLQETDVDLSGVKFAVFGLGNKTYEHFNAMGKYVDKRLEQLGAQRIFELGLGDDDGNLEEDFITWREQFWPAVCEHFGVEATGEESSIRQYELVVHTDIDAAKVYMGEMGRLKSYENQKPPFDAKNPFLAAVTTNRKLNQGTERHLMHLELDISDSKIRYESGDHVAVYPANDSALVNQLGKILGADLDVVMSLNNLDEESNKKHPFPCPTSYRTALTYYLDITNPPRTNVLYELAQYASEPSEQELLRKMASSSGEGKELYLSWVVEARRHILAILQDCPSLRPPIDHLCELLPRLQARYYSIASSSKVHPNSVHICAVVVEYETKAGRINKGVATNWLRAKEPAGENGGRALVPMFVRKSQFRLPFKATTPVIMVGPGTGVAPFIGFIQERAWLRQQGKEVGETLLYYGCRRSDEDYLYREELAQFHRDGALTQLNVAFSREQSHKVYVQHLLKQDREHLWKLIEGGAHIYVCGDARNMARDVQNTFYDIVAELGAMEHAQAVDYIKKLMTKGRYSLDVWS
- kcat/Km [1]: 5.4e+07 M⁻¹ s⁻¹
- kcat/Km [2]: 3.7e+07 M⁻¹ s⁻¹
- kcat/Km [3]: 3.5e+07 M⁻¹ s⁻¹
- kcat/Km [4]: 8.9e+06 M⁻¹ s⁻¹
- kcat/Km [5]: 2.9e+07 M⁻¹ s⁻¹
- kcat/Km [6]: 2.4e+07 M⁻¹ s⁻¹
- kcat/Km [7]: 5.6e+06 M⁻¹ s⁻¹
- kcat/Km [8]: 1.3e+07 M⁻¹ s⁻¹
- kcat/Km [9]: 3.1e+07 M⁻¹ s⁻¹
- kcat/Km [10]: 3.4e+07 M⁻¹ s⁻¹
- kcat/Km [11]: 1.4e+07 M⁻¹ s⁻¹
- kcat/Km [12]: 5.9e+07 M⁻¹ s⁻¹
- kcat/Km [13]: 7.2e+07 M⁻¹ s⁻¹
